ChEMBL document CHEMBL1148389 (J Med Chem, 2004)
Values after ≈ are worked out from the molar mass of the structure shown. Values joined by “and” are separate entries in the source; they are usually repeats but may differ in a detail not shown here. Identical values can stand only once.

Tested on: not listed separately
Test: Ionisation constant for the compound
Format: physicochemical
Conditions: not given
How it was run: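 pKa measured by UV–vis absorbance of the conjugate base in buffers from pH 6.8 to 10.8; DMSO stocks diluted to 0.4–0.5% DMSO. Fraction of A− plotted against pH to obtain pKa.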

| SMILES | pKa |
| --- | --- |
| Oc1cc(Cl)ccc1Oc1ccc(Cl)cc1Cl [TRICLOSAN] | 8.4 |

Same assay, conditions: read-out: pKa

| SMILES | pKa |
| --- | --- |
| Oc1cc(F)ccc1Oc1ccccc1 | 8.12 |
| Cc1ccc(Oc2ccccc2)c(O)c1 | 9.15 |
| Oc1cc(Cl)ccc1Oc1ccccc1 | 8.13 |
| Oc1ccccc1Oc1ccccc1 | 9.12 |
| Oc1cc(Cl)ccc1Oc1ccc(Cl)cc1Cl [TRICLOSAN] | 7.8 |

Target: Enoyl-[acyl-carrier-protein] reductase [NADH] FabI (Escherichia coli) (UniProt P0AEK4)
Sequence (P0AEK4 whole entry, looked up): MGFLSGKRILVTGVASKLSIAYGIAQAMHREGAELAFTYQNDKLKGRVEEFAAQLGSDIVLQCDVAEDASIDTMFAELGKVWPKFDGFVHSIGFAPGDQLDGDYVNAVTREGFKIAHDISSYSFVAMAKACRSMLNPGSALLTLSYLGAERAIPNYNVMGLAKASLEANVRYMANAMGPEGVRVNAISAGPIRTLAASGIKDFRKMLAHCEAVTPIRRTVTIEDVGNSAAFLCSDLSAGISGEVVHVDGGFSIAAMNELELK
Test: In vitro inhibitory activity against wild-type enoyl-[acyl-carrier-protein] reductase (FabI) of Escherichia coli expressed as K1
Conditions: not given

| SMILES | K1 |
| --- | --- |
| Oc1cc(Cl)ccc1Oc1ccccc1 | 1.1e-06 µM |
| Oc1ccccc1Oc1ccccc1 | 0.5 µM |
| Oc1ccccc1Cc1ccccc1O | 53 µM |

Tested on: Escherichia coli
Test: Minimum inhibitory concentration against Escherichia coli was determined
Format: functional
Conditions: not given
How it was run: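 Broth microdilution against E. coli BL21(DE3) pLysS in cation-adjusted Mueller–Hinton broth. Stocks in 1 M KOH, diluted via 50 mM Na2CO3 pH 8.5; final 0.01–64 μg/mL.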

| SMILES | MIC |
| --- | --- |
| Oc1cc(F)ccc1Oc1ccccc1 | 0.6 mg/L (≈ 2.94 µM) |
| Cc1ccc(Oc2ccccc2)c(O)c1 | 1 mg/L (≈ 4.99 µM) |
| Oc1cc(Cl)ccc1Oc1ccccc1 | 0.07 mg/L (≈ 0.317 µM) |
| Oc1ccccc1Oc1ccccc1 | 3.7 mg/L (≈ 19.9 µM) |
| Oc1ccccc1Cc1ccccc1O | > 40 mg/L |
| Oc1cc(Cl)ccc1Oc1ccc(Cl)cc1Cl [TRICLOSAN] | 0.3 mg/L (≈ 1.04 µM) |

Target: Enoyl-[acyl-carrier-protein] reductase [NADH] FabI (Escherichia coli) (UniProt P0AEK4)
Test: In vitro inhibitory activity against wild-type enoyl-[acyl-carrier-protein] reductase (FabI) of Escherichia coli expressed as K2
Conditions: not given

| SMILES | K2 |
| --- | --- |
| Oc1cc(F)ccc1Oc1ccccc1 | 42 nM and 240 nM |
| Cc1ccc(Oc2ccccc2)c(O)c1 | 7.2 nM and 9.7 nM |
| Oc1ccccc1Oc1ccccc1 | 400 nM |
| Oc1ccccc1Cc1ccccc1O | 30000 nM |
